Assay results published in ChEMBL document CHEMBL4715682, “Potent trifluoromethoxy, trifluoromethylsulfonyl, trifluoromethylthio and pentafluorosulfanyl containing (1,3,4-oxadiazol-2-yl)benzamides against drug-resistant Gram-positive bacteria” (RSC Med Chem, 2020).
≈ marks a conversion by molar mass, not a printed value. Calls of active or inactive are those of the source. The calls are words filed in the database; no cut-off is given here.

Assays:
[1] = tested on: J774; assay: Cytotoxicity against mouse J774 cells assessed as reduction in cell viability at 32 ug/ml incubated for 24 hrs by MTS assay; format: cell-based; conditions: j774, 24 h, dose 32 µg/ml
[2] = tested on: Acinetobacter baumannii; assay: Antibacterial activity against Acinetobacter baumannii ATCC 19606 RW4 assessed as inhibition of visible bacterial growth at 16 ug/ml incubated for 18 to 20 hrs by CLSI method; format: functional, organism-based; conditions: ATCC 19606 = CIP 70.34 = JCM 6841 RW4, dose 16.0 µg/ml, time 18-20 hrs
In short: (§1)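 CLSI broth microdilution. Strains grown aerobically overnight on tryptic soy agar at 37 °C, adjusted to 0.5 McFarland and diluted in cation-adjusted Mueller–Hinton broth to about 5×10^5 CFU/mL. Compounds and control drugs serially diluted across the plate. Incubated aerobically at 37 °C for 18-20 h. MIC is the lowest concentration with no visible growth.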

[3] = tested on: Staphylococcus aureus; assay: Antibacterial activity against methicillin-resistant Staphylococcus aureus USA400 infected in mouse J774 cells assessed as log reduction in intracellular growth at 16 ug/ml incubated for 18 to 22 hrs; format: functional; conditions: dose 16 µg/ml; time 18-22 hrs
In short: (§2)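 J774 murine macrophages grown in DMEM with 10% FBS at 37 °C, 5% CO2. Cells infected with MRSA USA400 at MOI about 10:1 for 1 h, then washed with gentamicin to remove extracellular bacteria. Agents added at 8 or 16 μg/mL in triplicate, with DMSO vehicle control, for 24 h. Cells lysed with 0.1% Triton-X, lysates plated on tryptic soy agar, and CFU counted after 18-22 h at 37 °C. Analysed by two-way ANOVA with Dunnett's test.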

[4] = tested on: Streptococcus pneumoniae; assay: Antibacterial activity against cephalosporin-resistant Streptococcus pneumoniae ATCC 51916 assessed as inhibition of visible bacterial growth incubated for 18 to 20 hrs by CLSI method; format: functional; conditions: time 18-20 hrs; in short: as §1
[5] = Hemolytic activity in human RBC at 64 ug/ml incubated for 60 mins relative to control; format: ADME, cell-based, Erythrocyte; conditions: red blood cells (erythrocytes), at 64 µg/mL, read-out: Activity
In short: (§3)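 Single-donor human erythrocytes as a 5% v/v suspension in PBS. Compounds serially diluted in PBS, in triplicate, and incubated with RBCs at 37 °C for 60 min. PBS served as the negative control and Triton-X as the positive control. Samples spun at 4,000 rpm for 5 min and supernatant absorbance read at 540 nm. Percent hemolysis = 100×(sample−negative)/(positive−negative).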

[6] = tested on: Staphylococcus aureus; assay: Antibacterial activity against methicillin-resistant Staphylococcus aureus USA400 infected in mouse J774 cells assessed as log reduction in intracellular growth at 8 ug/ml incubated for 18 to 22 hrs; format: functional; conditions: dose 8 µg/ml; time 18-22 hrs; in short: as §2
[7] = tested on: Staphylococcus aureus; assay: Antibacterial activity against methicillin-sensitive Staphylococcus aureus ATCC 6538 assessed as inhibition of visible bacterial growth incubated for 18 to 20 hrs by CLSI method; format: functional; conditions: time 18-20 hrs; in short: as §1
[8] = tested on: Staphylococcus aureus; assay: Antibacterial activity against methicillin-resistant Staphylococcus aureus NRS387 assessed as inhibition of visible bacterial growth incubated for 18 to 20 hrs by CLSI method; format: functional; conditions: time 18-20 hrs; in short: as §1
[9] = tested on: Caco-2; assay: Cytotoxicity against human Caco2 cells assessed as reduction in cell viability at 128 ug/ml incubated for 2 hrs by MTS assay; format: cell-based; conditions: caco-2, 2 h, dose 128 µg/ml
[10] = tested on: Staphylococcus aureus; assay: Synergistic antibacterial activity against methicillin-resistant Staphylococcus aureus ATCC 33592 assessed as fractional inhibitory concentration index in presence of linezolid by checkerboard assay; format: functional
[11] = tested on: Pseudomonas aeruginosa; assay: Antibacterial activity against Pseudomonas aeruginosa ATCC 27853 assessed as inhibition of visible bacterial growth at 16 ug/ml incubated for 18 to 20 hrs by CLSI method; format: functional, organism-based; conditions: dose 16.0 µg/ml, time 18-20 hrs; in short: as §1
[12] = tested on: Staphylococcus aureus; assay: Antibacterial activity against methicillin-resistant Staphylococcus aureus NRS483 assessed as inhibition of visible bacterial growth incubated for 18 to 20 hrs by CLSI method; format: functional; conditions: time 18-20 hrs; in short: as §1
[13] = Hemolytic activity in human RBC at 32 ug/ml incubated for 60 mins relative to control; format: ADME, cell-based, Erythrocyte; conditions: red blood cells (erythrocytes), at 32 µg/mL, read-out: Activity; in short: as §3
[14] = tested on: Staphylococcus aureus; assay: Synergistic antibacterial activity against methicillin-resistant Staphylococcus aureus ATCC 33592 assessed as fractional inhibitory concentration index in presence of methicillin by checkerboard assay; format: functional
[15] = tested on: Staphylococcus aureus; assay: Antibacterial activity against methicillin-resistant Staphylococcus aureus NRS484 assessed as inhibition of visible bacterial growth incubated for 18 to 20 hrs by CLSI method; format: functional; conditions: time 18-20 hrs; in short: as §1
[16] = tested on: Staphylococcus aureus; assay: Antibacterial activity against methicillin-resistant Staphylococcus aureus NRS383 assessed as inhibition of visible bacterial growth incubated for 18 to 20 hrs by CLSI method; format: functional; conditions: time 18-20 hrs; in short: as §1
[17] = tested on: Staphylococcus aureus; assay: Antibacterial activity against Staphylococcus aureus ATCC 25923 assessed as inhibition of visible bacterial growth incubated for 18 to 20 hrs by CLSI method; format: functional; conditions: time 18-20 hrs; in short: as §1
[18] = tested on: Enterococcus faecalis; assay: Antibacterial activity against vancomycin- resistant Enterococcus faecalis ATCC 51299 assessed as inhibition of visible bacterial growth incubated for 18 to 20 hrs by CLSI method; format: functional; conditions: time 18-20 hrs; in short: as §1
[19] = tested on: Staphylococcus aureus; assay: Antibacterial activity against methicillin-resistant Staphylococcus aureus ATCC 33592 assessed as reduction in bacterial count at 3 x MIC incubated upto 24 hrs by time kill analysis; format: functional; conditions: time hrs <=24
In short: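 Time-kill assay. […] Samples taken at 0, 2, 4, 8, 12 and 24 h, serially diluted in PBS and plated on tryptic soy agar. Viable CFU/mL counted after 18-20 h at 37 °C.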

[20] = tested on: Enterococcus faecalis; assay: Antibacterial activity against vancomycin- resistant Enterococcus faecalis ATCC 700221 assessed as inhibition of visible bacterial growth incubated for 18 to 20 hrs by CLSI method; format: functional; conditions: time 18-20 hrs; in short: as §1
[21] = tested on: Staphylococcus aureus; assay: Antibacterial activity against methicillin-sensitive Staphylococcus aureus NRS 107 assessed as inhibition of visible bacterial growth incubated for 18 to 20 hrs by CLSI method; format: functional; conditions: time 18-20 hrs; in short: as §1
[22] = tested on: Staphylococcus aureus; assay: Antibacterial activity against vancomycin-resistant Staphylococcus aureus 10 assessed as inhibition of visible bacterial growth incubated for 18 to 20 hrs by CLSI method; format: functional; conditions: time 18-20 hrs; in short: as §1
[23] = tested on: Staphylococcus aureus; assay: Bacteriostatic activity against methicillin-resistant Staphylococcus aureus ATCC 33592 assessed as reduction in bacterial growth incubated for 18 hrs by CLSI method; format: functional
[24] = tested on: Staphylococcus epidermidis; assay: Antibacterial activity against Staphylococcus epidermidis NRS101 assessed as inhibition of visible bacterial growth incubated for 18 to 20 hrs by CLSI method; format: functional; conditions: time 18-20 hrs
In short: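 Broth microdilution per CLSI. Strains grown aerobically overnight on TSA at 37 °C, suspended to 0.5 McFarland, diluted in CAMHB to about 5×10^5 CFU/mL. Agents serially diluted across plate; aerobic incubation 37 °C for 18-20 h. MIC = lowest concentration completely preventing visible growth.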

[25] = tested on: Streptococcus pneumoniae; assay: Antibacterial activity against […] Streptococcus pneumoniae ATCC 700677 assessed as inhibition of visible bacterial growth incubated for 18 to 20 hrs by CLSI method; format: functional; conditions: time 18-20 hrs; in short: as §1
[26] = tested on: Staphylococcus aureus; assay: Antibacterial activity against vancomycin-resistant Staphylococcus aureus 12 assessed as inhibition of visible bacterial growth incubated for 18 to 20 hrs by CLSI method; format: functional; conditions: time 18-20 hrs; in short: as §1
[27] = tested on: Staphylococcus aureus; assay: Antibacterial activity against methicillin-resistant Staphylococcus aureus NRS382 assessed as inhibition of visible bacterial growth incubated for 18 to 20 hrs by CLSI method; format: functional; conditions: time 18-20 hrs; in short: as §1

For `O=C(Nc1nnc(-c2cccs2)o1)c1ccc(S(=O)(=O)C(F)(F)F)cc1`, the Activity [1] was “Non-Toxic”, the inhibition [2] was “inactive” and the Activity [3] was 0.6 log10CFU/ml. The MIC [4] was 2 µg/mL (≈ 4.96 µM), the hemolysis at 1 h, 64 ug/ml [5] was 35% and the Activity [6] was 0.5 log10CFU/ml. The MIC [7] was 8 µg/mL (≈ 19.8 µM), the MIC [8] was 4 µg/mL (≈ 9.92 µM) and the Activity [9] was “Non-Toxic”. For the same compound, the “fractional inhibitory concentration index (FICI)” value [10] was 1.03, the inhibition [11] was “inactive” and the MIC [12] was 4 µg/mL (≈ 9.92 µM). For the same compound, the hemolysis at 1 h, 32 ug/ml [13] was 23%, the “fractional inhibitory concentration index (FICI)” value [14] was 0.53 and the MIC [15] was 4 µg/mL (≈ 9.92 µM). For the same compound, the MIC [16] was 8 µg/mL (≈ 19.8 µM), the MIC [17] was 0.5 µg/mL (≈ 1.24 µM) and the MIC [18] was 4 µg/mL (≈ 9.92 µM). It also gave an Activity [19] of 1.04 log10CFU/ml, an MIC [20] of 4 µg/mL (≈ 9.92 µM) and an MIC [21] of 4 µg/mL (≈ 9.92 µM). It also gave an MIC [22] of 4 µg/mL (≈ 9.92 µM), an MBC [23] greater than 128 µg/mL and an MIC [24] of 4 µg/mL (≈ 9.92 µM). It also gave an MIC [25] of 1 µg/mL (≈ 2.48 µM), an MIC [26] of 8 µg/mL (≈ 19.8 µM) and an MIC [27] of 8 µg/mL (≈ 19.8 µM).
